Experiments:
Format in all cases: functional
Cavia porcellus [1] = organism: Cavia porcellus; experiment: Allergenic cross-reactivity was expressed as number of guinea pig with a positive skin reaction versus number tested upon sensitizing them to poison ivy urushiol; 0/7
Outline: (§1)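 Guinea pigs sensitized topically with 1 mg purified poison ivy urushiol in 0.15 mL acetone on dorsal neck skin (about 10 cm2). Sensitivity was checked with 2 μg PDC in acetone on shaven abdominal skin. Test compounds (10 and 30 μg in acetone) went on abdominal sites. Animals counted positive for erythema/edema at 24, 48 and 72 h, alongside urushiol controls.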

Cavia porcellus [2] = experiment: Skin test reactivity (intensity of erythema and edema) was measured in guinea pig sensitized to poison ivy urushiol by Draize method
Outline: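 Urushiol-sensitized guinea pigs (1 mg in 0.15 mL acetone, dorsal neck) received eliciting doses in acetone on abdominal skin. Erythema and edema were scored 0–4 by Draize at 24, 48 and 72 h and averaged per group. Irritancy was tested with similar doses on nonsensitized animals.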

Cavia porcellus [3] = organism: Cavia porcellus; experiment: The dose which shows the cross-reactivity with guinea pig sensitized to poison ivy urushiol; outline: as §1
Cavia porcellus [4] = organism: Cavia porcellus; experiment: Allergenic cross-reactivity was expressed as number of guinea pig with a positive skin reaction versus number tested upon sensitizing them to poison ivy urushiol; 2/9; outline: as §1
Cavia porcellus [5] = organism: Cavia porcellus; experiment: Allergenic cross-reactivity was expressed as number of guinea pig with a positive skin reaction versus number tested upon sensitizing them to poison ivy urushiol; 7/7; outline: as §1
Cavia porcellus [6] = organism: Cavia porcellus; experiment: Allergenic cross-reactivity was expressed as number of guinea pig with a positive skin reaction versus number tested upon sensitizing them to poison ivy urushiol; 0/15; outline: as §1
Cavia porcellus [7] = organism: Cavia porcellus; experiment: Allergenic cross-reactivity was expressed as number of guinea pig with a positive skin reaction versus number tested upon sensitizing them to poison ivy urushiol; 0/8; outline: as §1
Cavia porcellus [8] = organism: Cavia porcellus; experiment: Allergenic cross-reactivity was expressed as number of guinea pig with a positive skin reaction versus number tested upon sensitizing them to poison ivy urushiol; 5/9; outline: as §1

SMILES | Activity (Cavia porcellus [1]) | Activity (Cavia porcellus [2]) | Dose (Cavia porcellus [3]) | Activity (Cavia porcellus [4]) | Activity (Cavia porcellus [5]) | Activity (Cavia porcellus [6]) | Activity (Cavia porcellus [7]) | Activity (Cavia porcellus [8])
CCCCCCCCCCCCCCCc1cccc(NS(C)(=O)=O)c1O | 0 | 0 | 10 µg | – | – | – | – | –
CCCCCCCCCCCCCCCc1ccc(O)c(O)c1 | – | 0.1 | 1 µg | 2 | – | – | – | –
CCCCCCCCCCCCCc1cccc(O)c1N | – | 2.9 | 10 µg | – | 7 | – | – | –
CCCCCCCCCCCCCCCc1cc(O)ccc1O | – | 0 | 1 µg | – | – | 0 | – | –
CCCCCCCCCCCCCCCCCc1cccc(O)c1NS(C)(=O)=O | 0 | 0 | 10 µg | – | – | – | – | –
CCCCCCCCCCCCCCCc1cccc(O)c1N | – | 2.9 | 10 µg | – | 7 | – | – | –
CCCCCCCCCCCCCCCc1cccc(O)c1NS(C)(=O)=O | 0 | 0 | 10 µg | – | – | – | – | –
CCCCCCCCCCCCCCCCCc1cccc(O)c1N | – | 2.9 | 10 µg | – | 7 | – | – | –
CCCCCCCCCCCCCCCc1cccc(N)c1O | – | 2.4 | 10 µg | – | 7 | – | – | –
CCCCCCCCCCCCCCCc1ccc(O)cc1O | – | 0 | 30 µg | – | – | 0 | – | –
CCCCCCCCCCCCCc1cccc(O)c1NS(C)(=O)=O | 0 | 0 | 10 µg | – | – | – | – | –
CCCCCCCCCCCCCCc1c(O)cccc1O | – | 0 | 10 µg | – | – | – | 0 | –
CCCCCCCCCCCCCCCc1cc(O)cc(O)c1 [CARDOL] | – | 0.6 | 30 µg | – | – | – | – | 5

— ChEMBL document CHEMBL1123164, “Analogues of poison ivy urushiol. Synthesis and biological activity of disubstituted n-alkylbenzenes” (1986)
